Laboratory results taken from ChEMBL document CHEMBL1240413, “Synthesis and evaluation of vinyl sulfones as caspase-3 inhibitors. A structure-activity study” (Eur J Med Chem, 2010).

molecular target: T1, Caspase-3 (Homo sapiens, UniProt P42574); assay: Inhibition of human recombinant caspase 3 assessed as fluorescent 7-amido-4-methylcoumarin release
T1 sequence (P42574 whole entry): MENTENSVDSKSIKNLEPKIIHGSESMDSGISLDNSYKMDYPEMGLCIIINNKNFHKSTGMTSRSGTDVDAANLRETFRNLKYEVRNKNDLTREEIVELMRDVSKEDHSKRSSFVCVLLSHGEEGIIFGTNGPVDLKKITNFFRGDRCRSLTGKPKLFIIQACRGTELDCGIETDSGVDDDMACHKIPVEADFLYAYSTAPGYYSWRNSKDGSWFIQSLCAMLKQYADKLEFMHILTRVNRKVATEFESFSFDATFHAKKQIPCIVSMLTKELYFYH

Row | Compound | IC50
1 | C[C@H](NC(=O)OCc1ccccc1)C(=O)N[C@H](/C=C/S(=O)(=O)c1ccccc1)CC(=O)O | 343 µM
2 | O=C(O)C[C@@H](/C=C/S(=O)(=O)c1ccccc1)NC(=O)OCc1ccccc1 | 453 µM

Other lines, results leading:

Row | IC50 | Compound
3 | 656 µM | C[C@H](NC(=O)OCc1ccccc1)C(=O)N[C@H](/C=C/S(C)(=O)=O)CC(=O)O
4 | 388 µM | CC(C)[C@H](NC(=O)OCc1ccccc1)C(=O)N[C@H](/C=C/S(=O)(=O)c1ccccc1)CC(=O)O
5 | 435 µM | CS(=O)(=O)/C=C/[C@H](CC(=O)O)NC(=O)OCc1ccccc1
6 | 133 µM | CC(C)[C@H](NC(=O)OCc1ccccc1)C(=O)N[C@H](/C=C/S(C)(=O)=O)CC(=O)O

molecular target: T2, Caspase-7 (Homo sapiens, UniProt P55210); assay: Inhibition of human recombinant caspase 7 assessed as fluorescent 7-amido-4-methylcoumarin release
T2 sequence (P55210 whole entry): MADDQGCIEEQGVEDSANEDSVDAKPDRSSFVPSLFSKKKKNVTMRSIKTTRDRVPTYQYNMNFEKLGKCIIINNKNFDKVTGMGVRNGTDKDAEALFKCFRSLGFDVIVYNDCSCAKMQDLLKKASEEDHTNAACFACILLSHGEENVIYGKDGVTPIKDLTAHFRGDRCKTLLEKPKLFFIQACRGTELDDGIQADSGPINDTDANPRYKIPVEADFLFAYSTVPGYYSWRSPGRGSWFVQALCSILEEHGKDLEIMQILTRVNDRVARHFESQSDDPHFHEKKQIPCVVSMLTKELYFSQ
Method in brief: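 Recombinant human caspase-7, 1 U per well final, was mixed with inhibitor at various concentrations in 20 mM HEPES, 2 mM EDTA, 0.1% CHAPS, 5 mM DTT, pH 7.4. The reaction was started by adding Ac-DEVD-AMC substrate, with a stock of 2 mM in DMSO. AMC release was followed continuously at 37 °C (ex 360, em 460 nm), and IC50 was determined.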

Row | Compound | IC50
7 | CC(C)[C@H](NC(=O)OCC1c2ccccc2-c2ccccc21)C(=O)N[C@H](/C=C/S(=O)(=O)c1ccccc1)CC(=O)O | > 200 µM
8 | CC(=O)N[C@@H](CC(=O)O)C(=O)N[C@@H](CCC(=O)O)C(=O)N[C@H](C(=O)N[C@H](C=O)CC(=O)O)C(C)C | 0.0591 µM
9 | CS(=O)(=O)/C=C/[C@H](CC(=O)O)NC(=O)OCC1c2ccccc2-c2ccccc21 | > 200 µM
10 | O=C(O)C[C@@H](/C=C/S(=O)(=O)c1ccccc1)NC(=O)OCC1c2ccccc2-c2ccccc21 | > 200 µM

The remaining lines, values ahead:

Row | IC50 | Compound
11 | > 200 µM | CC(C)[C@H](NC(=O)OCC1c2ccccc2-c2ccccc21)C(=O)N[C@H](/C=C/S(C)(=O)=O)CC(=O)O
12 | > 200 µM | CC[C@H](C)[C@H](NC(=O)OCc1ccccc1)C(=O)N[C@H](/C=C/S(C)(=O)=O)CC(=O)O
13 | > 200 µM | CC[C@H](C)[C@H](NC(=O)OCc1ccccc1)C(=O)N[C@H](/C=C/S(=O)(=O)c1ccccc1)CC(=O)O
14 | > 200 µM | CC(C)[C@H](NC(=O)OCc1ccccc1)C(=O)N[C@H](/C=C/S(C)(=O)=O)CC(=O)O
